Calls of active or inactive are those of the source. The calls are words filed in the database; no cut-off is given here.
Columns and labels:
Mus musculus [1] = assay: Anticonvulsant activity in ip dosed albino CF1 mouse seizure model assessed as protection against hind limb extension by MES test; type: functional; conditions: albino CF1, Hindlimb
Summary of the method: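 Maximal electroshock seizure test run by the NINDS ASP (Stables and Kupferberg procedures). Compounds were given intraperitoneally to mice, and the ED50 for seizure protection is reported in mg/kg.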

[2] = Neurological toxicity in ip dosed albino CF1 mouse assessed as neurological impairment by rotarod test; type: organism-based; conditions: in vivo
Summary of the method: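 Neurological impairment was measured with the rotorod test in mice dosed intraperitoneally. The median dose (TD50, mg/kg) was determined only for compounds with significant MES activity.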

Mus musculus [3] = assay: Anticonvulsant activity against subcutaneous metrazole-induced seizures in albino CF1 mouse at 300 mg/kg, ip after 0.5 hrs; type: functional, organism-based; design: dose 300 mg/kg
Summary of the method: (§1)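 Subcutaneous Metrazol seizure test under the NINDS ASP, using ip dosing to mice, typically at 300 mg/kg. Protection was assessed at 0.5 and 4 h.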

Rattus norvegicus [4] = assay: Anticonvulsant activity against subcutaneous metrazole-induced seizures in albino Sprague-Dawley rat at 300 mg/kg, ip after 0.5 hrs; type: functional, organism-based; design: dose 300 mg/kg
Mus musculus [5] = assay: Anticonvulsant activity against subcutaneous metrazole-induced seizures in albino CF1 mouse at 300 mg/kg, ip after 4 hrs; type: functional, organism-based; design: dose 300 mg/kg; summary of the method: as §1
Rattus norvegicus [6] = assay: Anticonvulsant activity against subcutaneous metrazole-induced seizures in albino Sprague-Dawley rat at 300 mg/kg, ip after 4 hrs; type: functional, organism-based; design: dose 300 mg/kg

COC[C@H](NC(C)=O)C(=O)NCc1ccc(C=O)cc1
ED50 (Mus musculus [1]): > 300 mg/kg | TD50 [2]: > 300 mg/kg | Activity (Mus musculus [3]): inactive | Activity (Rattus norvegicus [4]): inactive | Activity (Mus musculus [5]): inactive | Activity (Rattus norvegicus [6]): inactive

CC#Cc1ccc(CNC(=O)[C@@H](COC)NC(C)=O)cc1
ED50 (Mus musculus [1]): 10 mg/kg | TD50 [2]: 30 mg/kg | Activity (Mus musculus [3]): inactive | Activity (Rattus norvegicus [4]): inactive | Activity (Mus musculus [5]): inactive | Activity (Rattus norvegicus [6]): inactive

COC[C@@H](NC(C)=O)C(=O)NCc1ccc(C#C[Si](C)(C)C)cc1
ED50 (Mus musculus [1]): > 3 mg/kg | TD50 [2]: 3 mg/kg | Activity (Mus musculus [3]): inactive | Activity (Rattus norvegicus [4]): inactive | Activity (Mus musculus [5]): inactive | Activity (Rattus norvegicus [6]): inactive

COC[C@@H](NC(C)=O)C(=O)NCc1ccc(Cl)cc1Cl
ED50 (Mus musculus [1]): 30 mg/kg

C=Cc1ccc(CNC(=O)[C@H](COC)NC(C)=O)cc1
ED50 (Mus musculus [1]): 100 mg/kg | TD50 [2]: > 300 mg/kg | Activity (Mus musculus [3]): inactive | Activity (Rattus norvegicus [4]): inactive | Activity (Mus musculus [5]): inactive | Activity (Rattus norvegicus [6]): inactive

COC[C@@H](NC(C)=O)C(=O)NCc1ccc([N+](=O)[O-])cc1
ED50 (Mus musculus [1]): 100 mg/kg

COC[C@@H](NC(C)=O)C(=O)NCc1ccc(CCCO)cc1
ED50 (Mus musculus [1]): > 300 mg/kg | TD50 [2]: > 300 mg/kg | Activity (Mus musculus [3]): inactive | Activity (Rattus norvegicus [4]): inactive | Activity (Mus musculus [5]): inactive | Activity (Rattus norvegicus [6]): inactive

CCC1(c2ccccc2)C(=O)NC(=O)NC1=O
Activity (Mus musculus [3]): inactive | Activity (Rattus norvegicus [4]): inactive | Activity (Mus musculus [5]): inactive | Activity (Rattus norvegicus [6]): inactive

C#Cc1ccc(CNC(=O)[C@H](COC)NC(C)=O)cc1
ED50 (Mus musculus [1]): > 300 mg/kg | TD50 [2]: > 300 mg/kg | Activity (Mus musculus [3]): inactive | Activity (Rattus norvegicus [4]): inactive | Activity (Mus musculus [5]): inactive | Activity (Rattus norvegicus [6]): inactive

COC[C@@H](NC(C)=O)C(=O)NCc1ccc(C(=O)OC)cc1
ED50 (Mus musculus [1]): 100 mg/kg | TD50 [2]: > 300 mg/kg | Activity (Mus musculus [3]): inactive | Activity (Rattus norvegicus [4]): inactive | Activity (Mus musculus [5]): inactive | Activity (Rattus norvegicus [6]): inactive

COC[C@@H](NC(C)=O)C(=O)NCc1ccc(C=O)cc1
ED50 (Mus musculus [1]): > 300 mg/kg | TD50 [2]: > 300 mg/kg | Activity (Mus musculus [3]): inactive | Activity (Rattus norvegicus [4]): inactive | Activity (Mus musculus [5]): inactive | Activity (Rattus norvegicus [6]): inactive

COC[C@@H](NC(C)=O)C(=O)NCc1ccc(C#CC(C)(C)C)cc1
ED50 (Mus musculus [1]): > 300 mg/kg | TD50 [2]: 30 mg/kg | Activity (Mus musculus [3]): inactive | Activity (Rattus norvegicus [4]): inactive | Activity (Mus musculus [5]): inactive | Activity (Rattus norvegicus [6]): inactive

COC[C@@H](NC(C)=O)C(=O)NCc1ccc(CNC(=O)OC(C)(C)C)cc1
ED50 (Mus musculus [1]): > 300 mg/kg | TD50 [2]: > 300 mg/kg | Activity (Mus musculus [3]): inactive | Activity (Rattus norvegicus [4]): inactive | Activity (Mus musculus [5]): inactive | Activity (Rattus norvegicus [6]): inactive

COC[C@@H](NC(C)=O)C(=O)NCc1ccc(N=C=S)cc1
ED50 (Mus musculus [1]): 24 mg/kg

COC[C@@H](NC(C)=O)C(=O)NCc1ccc(C(=O)O)cc1
ED50 (Mus musculus [1]): > 300 mg/kg | TD50 [2]: > 300 mg/kg | Activity (Mus musculus [3]): inactive | Activity (Rattus norvegicus [4]): inactive | Activity (Mus musculus [5]): inactive | Activity (Rattus norvegicus [6]): inactive

COC[C@@H](NC(C)=O)C(=O)NCc1cccc(OC(F)(F)F)c1
ED50 (Mus musculus [1]): 10 mg/kg | TD50 [2]: 30 mg/kg | Activity (Mus musculus [3]): inactive | Activity (Rattus norvegicus [4]): inactive | Activity (Mus musculus [5]): inactive | Activity (Rattus norvegicus [6]): inactive

COC[C@@H](NC(C)=O)C(=O)NCc1ccc(N)cc1
ED50 (Mus musculus [1]): > 300 mg/kg | TD50 [2]: > 300 mg/kg | Activity (Mus musculus [3]): inactive | Activity (Rattus norvegicus [4]): inactive | Activity (Mus musculus [5]): inactive | Activity (Rattus norvegicus [6]): inactive

COC[C@@H](NC(C)=O)C(=O)NCc1ccc(CN)cc1.Cl
ED50 (Mus musculus [1]): > 300 mg/kg | TD50 [2]: > 300 mg/kg | Activity (Mus musculus [3]): inactive | Activity (Rattus norvegicus [4]): inactive | Activity (Mus musculus [5]): inactive | Activity (Rattus norvegicus [6]): inactive

COC[C@@H](NC(C)=O)C(=O)NCc1ccc(S(N)(=O)=O)cc1
ED50 (Mus musculus [1]): > 300 mg/kg | TD50 [2]: > 300 mg/kg | Activity (Mus musculus [3]): inactive | Activity (Rattus norvegicus [4]): inactive | Activity (Mus musculus [5]): inactive | Activity (Rattus norvegicus [6]): inactive
